The test system of test [1] is Staphylococcus aureus. Nature of the test: Antimicrobial activity against methicillin-resistant Staphylococcus aureus Stau_Mu50-HIP5406 isolate. Format: functional. The method in brief: (§1)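 MICs were run by broth microdilution as recommended by NCCLS, in cation-adjusted Mueller-Hinton broth. Compound was serially diluted 2-fold, over a final range of 64 to 0.03 µg/mL after inoculation.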

In test [2] the test system is Bacillus anthracis. Description: Antimicrobial activity against Bacillus anthracis HHT105-5R isolate. Format: functional.
The subject of test [3] is Enterococcus faecalis. Description: Antimicrobial activity against vancomycin-resistant Enterococcus faecalis Enfa_vre-2 isolate. Format: functional. In short, it runs like this: as §1
Test [4] concerns Enterococcus faecalis. Nature of the test: Antimicrobial activity against vancomycin-resistant Enterococcus faecalis Enfa_t29862 isolate. It counts as functional. In short, it runs like this: as §1
The species named for test [5] is Mus musculus. Description: Effect on survival of BALB/c mouse infected with Staphylococcus aureus PGO#172. It counts as functional. The method in brief: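 Mice received a lethal dose of S. aureus PGO#172 (ATCC#29213) by intraperitoneal injection. They were treated with an iv bolus at 1, 5, 10, 25 or 50 mg/kg, in groups of five. Mortality was the endpoint, and ED50 was derived from the dose-response.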

Test [6] relates to Staphylococcus aureus. Nature of the test: Antimicrobial activity against methicillin-resistant Staphylococcus Stau_33591 isolate. Format: functional. The method in brief: as §1
Test [7] deals with Enterococcus faecium. Nature of the test: Antimicrobial activity against vancomycin-susceptible Enterococcus faecium 568 isolate. Format: functional. In short, it runs like this:
as §1

Test [8] relates to Mus musculus. Nature of the test: Survival of pulmonary anthrax BALB/c mouse model infected with Bacillus anthracis Ames at 10 mg/kg, sc after 6 days. It counts as functional. To be noted: 144 h, route subcutaneous.
Test [9] has as its system Bacillus anthracis. Nature of the test: Antimicrobial activity against Bacillus anthracis HH105-6 isolate. Format: functional.
For test [10], the system named is Mus musculus. Description: Survival of BALB/c mouse pulmonary challenged with Bacillus anthracis at 1 mg/kg. It counts as functional.
The test system of test [11] is Mus musculus. Nature of the test: Survival of BALB/c mouse pulmonary challenged with Bacillus anthracis at 0.3 mg/kg. It counts as functional.
In test [12] the test system is Enterococcus faecalis. Nature of the test: Antimicrobial activity against vancomycin-resistant Enterococcus faecalis 560 isolate. It counts as functional. The method in brief: as §1
Test [13] relates to Staphylococcus haemolyticus. Nature of the test: Antimicrobial activity against Staphylococcus haemolyticus 602 isolate. It counts as functional. The method in brief: as §1
Test [14] relates to Staphylococcus aureus. Description: Antimicrobial activity against glycopeptide intermediate resistant Staphylococcus aureus 3798 isolate. Format: functional. The method in brief:
as §1

The subject of test [15] is Enterococcus faecalis. Nature of the test: Antimicrobial activity against vancomycin-susceptible Enterococcus faecalis 559 isolate. Format: functional. The method in brief: as §1
The next test deals with Escherichia coli. Description: Antimicrobial activity against Escherichia coli Esco_25922 isolate. Format: functional.
The subject of test [16] is Staphylococcus aureus. Nature of the test: Antimicrobial activity against methicillin-resistant Staphylococcus aureus Stau_b11386 isolate. Format: functional. In short, it runs like this: as §1
Test [17] concerns Staphylococcus aureus. Nature of the test: Antimicrobial activity against methicillin-resistant Staphylococcus aureus Stau_29213 isolate. It counts as functional. In short, it runs like this: as §1
Test [18] relates to Enterococcus faecium. Nature of the test: Antimicrobial activity against vancomycin-resistant Enterococcus faecium 569 isolate. It counts as functional. The method in brief:
as §1

In test [19] the test system is Staphylococcus aureus. Description: Antimicrobial activity against methicillin-resistant Staphylococcus aureus Stau_HIP5827 isolate. Format: functional. The method in brief: as §1
Test [20] concerns Enterococcus faecalis. Description: Antimicrobial activity against vancomycin-susceptible Enterococcus faecalis Enfa_29212 isolate. Format: functional. The method in brief: as §1
Test [21] has as its system Mus musculus. Description: Survival of BALB/c mouse pulmonary challenged with Bacillus anthracis at 10 mg/kg. Format: functional.
The test system of test [22] is Bacillus anthracis. Nature of the test: Antimicrobial activity against Bacillus anthracis HH105-5 isolate. Format: functional.
Test [23] relates to Mus musculus. Description: Survival of pulmonary anthrax BALB/c mouse model infected with Bacillus anthracis Ames at 30 mg/kg, sc after 6 days. Format: functional. As to conditions: 144 h, route subcutaneous.
Test [24] concerns Bacillus anthracis. Description: Antimicrobial activity against Bacillus anthracis Ames. It counts as functional.
The subject of test [25] is Mus musculus. Nature of the test: Survival of pulmonary anthrax BALB/c mouse model infected with Bacillus anthracis Ames at 30 mg/kg, sc twice daily for 6 days. As to conditions: 144 h, route subcutaneous. It counts as functional.
The next test has as its system Streptococcus pyogenes. Description: Antimicrobial activity against Streptococcus pyogenes Stpy_8668 isolate. Format: functional.
The subject of test [26] is Bacillus anthracis. Nature of the test: Antimicrobial activity against Bacillus anthracis HH113-6R isolate. Format: functional.
Test [27] has as its system Staphylococcus epidermidis. Nature of the test: Antimicrobial activity against Staphylococcus epidermidis 533 isolate. It counts as functional. In short, it runs like this:
as §1

Test [28] has as its system Bacillus anthracis. Description: Antimicrobial activity against Bacillus anthracis HH105-5R isolate. It counts as functional.
Test [29] concerns Staphylococcus aureus. Description: Antimicrobial activity against glycopeptide intermediate resistant Staphylococcus aureus 3793 isolate. Format: functional. In short, it runs like this:
as §1

The subject of test [30] is Mus musculus. Nature of the test: Survival of pulmonary anthrax BALB/c mouse model infected with Bacillus anthracis Ames at 100 mg/kg, sc after 6 days. Format: functional. As to conditions: 144 h, route subcutaneous.
The subject of test [31] is Mus musculus. Description: Survival of BALB/c mouse pulmonary challenged with Bacillus anthracis at 3 mg/kg. Format: functional.
Test [32] has as its system Bacillus anthracis. Description: Protection against Bacillus anthracis challenged BALB/c mouse at 106 mg/kg, iv after 3 days. Format: functional, organism-based. Also on record: dose 106 mg/kg.
Test [33] relates to Mus musculus. Description: Protection against pulmonary anthrax BALB/c mouse model infected with Bacillus anthracis at 135 mg/kg, po after 6 days. Format: functional. To be noted: 144 h.
The subject of test [34] is Mus musculus. Description: Survival of BALB/c mouse pulmonary challenged with Bacillus anthracis at 114 mg/kg, po. Format: functional.

In brackets after ≈: the same amount, converted by molar mass. Activity calls are given as the source filed them. No cut-off for these calls is given here.

Consider `CN[C@H](CC(C)C)C(=O)N[C@H]1C(=O)N[C@@H](CC(N)=O)C(=O)N[C@H]2C(=O)N[C@H]3C(=O)N[C@H](C(=O)N[C@H](C(=O)NC45CC6CC(CC(C6)C4)C5)c4cc(O)cc(O)c4-c4cc3ccc4O)[C@H](O[C@@H]3C[C@@](C)(N)[C@H](O)[C@@H](C)O3)c3ccc(cc3)Oc3cc2cc(c3O[C@H]2O[C@@H](CO)[C@H](O)[C@@H](O)[C@@H]2O[C@H]2C[C@](C)(N)[C@@H](O)[C@H](C)O2)Oc2ccc(cc2Cl)[C@H]1O`, for which the MIC – broadly, the least concentration at which growth counts as inhibited – with Staphylococcus aureus [1] worked out at 0.4 µg/mL (≈ 0.237 µM); against Bacillus anthracis [2], 0.25 µg/mL (≈ 0.148 µM); against Enterococcus faecalis [3] it was 12.5 µg/mL (≈ 7.39 µM); with Enterococcus faecalis [4], 6.25 µg/mL (≈ 3.7 µM); with Staphylococcus aureus [6], 0.78 µg/mL (≈ 0.461 µM); with Enterococcus faecium [7], 0.5 µg/mL (≈ 0.296 µM). Also, the MIC in the test on Bacillus anthracis [9] was 0.5 µg/mL (≈ 0.296 µM); against Enterococcus faecalis [12], 8 µg/mL (≈ 4.73 µM); in [13] it was 0.25 µg/mL (≈ 0.148 µM); in the test on Staphylococcus aureus [14], 2 µg/mL (≈ 1.18 µM); against Enterococcus faecalis [15] it was 0.5 µg/mL (≈ 0.296 µM); against Escherichia coli it was over 50 µg/mL. Besides, the MIC in the test with Staphylococcus aureus [16] is 0.78 µg/mL (≈ 0.461 µM); in the test on Staphylococcus aureus [17], 0.78 µg/mL (≈ 0.461 µM); in the test on Enterococcus faecium [18], 4 µg/mL (≈ 2.37 µM); against Staphylococcus aureus [19], 1.56 µg/mL (≈ 0.922 µM); against Enterococcus faecalis [20], 0.4 µg/mL (≈ 0.237 µM); against Bacillus anthracis [22] it was 0.5 µg/mL (≈ 0.296 µM). Besides, the MIC is 0.5 µg/mL (≈ 0.296 µM) in the test on Bacillus anthracis [24]; 0.2 µg/mL (≈ 0.118 µM) against Streptococcus pyogenes; 0.5 µg/mL (≈ 0.296 µM) against Bacillus anthracis [26]; 0.25 µg/mL (≈ 0.148 µM) in [27]; 0.25 µg/mL (≈ 0.148 µM) in the test with Bacillus anthracis [28]; 1 µg/mL (≈ 0.591 µM) against Staphylococcus aureus [29]. In the test listed under Mus musculus [5], it took a dose of 20.4 mg/kg to reach the 50% effect level (ED50). Moreover, the survival at 10 mg/kg in the test with Mus musculus [8] came out at 88%; in the test with Mus musculus [21], 85.7%. In addition, the survival at 1 mg/kg in the test on Mus musculus [10] stood at 50%. In the test with Mus musculus [11], this molecule showed a survival at 0.3 mg/kg of 12.5%. Besides, the survival at 30 mg/kg in the test with Mus musculus [23] is 88%; in the test on Mus musculus [25] it was 86%. This molecule yielded a survival at 100 mg/kg in the test with Mus musculus [30] of 100%. Also, the survival at 3 mg/kg in the test on Mus musculus [31] is 62.5%.

With `O=C(O)c1cn(C2CC2)c2cc(N3CCNCC3)c(F)cc2c1=O` [CIPROFLOXACIN], the MIC against Bacillus anthracis [2] was 8 µg/mL (≈ 24.1 µM); with Bacillus anthracis [9] it was 32 µg/mL (≈ 96.6 µM); against Bacillus anthracis [22], 8 µg/mL (≈ 24.1 µM); against Bacillus anthracis [26], 4 µg/mL (≈ 12.1 µM); with Bacillus anthracis [28], 4 µg/mL (≈ 12.1 µM). Besides, the outcome in the test with Bacillus anthracis [32] was Active. The molecule also returned a survival at 135 mg/kg with Mus musculus [33] of 75%. The molecule further had a survival at 114 mg/kg in the test with Mus musculus [34] of 87.5%. This molecule also showed a survival at 30 mg/kg in the test on Mus musculus [23] of 75%.

The record behind these values is ChEMBL document CHEMBL1146231, “Novel semisynthetic derivative of antibiotic Eremomycin active against drug-resistant gram-positive pathogens including Bacillus anthracis” (J Med Chem, 2007).
